Experimental data reported in publication PMC2581794 (Bioorganic & medicinal chemistry, 2008).

Tests used:
[1] = molecular target: Lck (Homo sapiens, UniProt P06239); test: Photoaffinity-labeling; type: biochemical; conditions: for photolabeling of Lck in the presence of an ATP-competitive inhibitor of Lck: Figure S2, competition with ATP-competitive Lck inhibitor; for photolabeling efficiency of Lck (in words): compared with compound 1
How it was run: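 Commercial Lck photolabelled with biotin-tagged benzophenone ligands at 0, 3, 9, 18, 36, 90 and 180 µM. Western blot on PVDF: after blocking, streptavidin-HRP (1:10,000 in 3% non-fat milk/TBS-T) and ECL-Plus chemiluminescence. Bands quantified with background subtracted as 0%; 100% = maximal band of reference photoligand at 180 µM. EC50 from sigmoidal fit of triplicates (n = 3), with 95% CI.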

[2] = Decomposition of free photoligands under UV light; type: physicochemical; conditions: UV-A lamp λmax 350 nm, up to 30 min, HPLC
How it was run: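 Each probe at 30 µM in buffer was held on ice about 5 cm below six 15 W blacklight lamps (λmax 350 nm). Aliquots taken at 0, 10 and 30 min were analysed by RP-HPLC with UV detection at 280 nm. Intact probe concentration was estimated from chromatogram peak areas.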

Sequence of Lck (P06239 whole entry): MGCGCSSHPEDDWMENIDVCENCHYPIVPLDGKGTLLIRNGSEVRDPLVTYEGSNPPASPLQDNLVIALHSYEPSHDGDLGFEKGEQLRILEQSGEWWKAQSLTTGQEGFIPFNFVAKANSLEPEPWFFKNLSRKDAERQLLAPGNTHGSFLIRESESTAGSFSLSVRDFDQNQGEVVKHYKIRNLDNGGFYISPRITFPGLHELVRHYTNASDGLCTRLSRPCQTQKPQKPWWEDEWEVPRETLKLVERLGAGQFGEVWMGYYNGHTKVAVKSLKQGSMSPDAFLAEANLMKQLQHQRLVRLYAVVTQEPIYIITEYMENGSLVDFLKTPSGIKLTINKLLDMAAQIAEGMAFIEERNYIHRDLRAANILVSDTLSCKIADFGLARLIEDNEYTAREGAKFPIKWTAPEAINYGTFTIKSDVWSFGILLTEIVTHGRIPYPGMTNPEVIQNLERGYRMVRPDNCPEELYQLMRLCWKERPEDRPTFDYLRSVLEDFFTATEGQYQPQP

Nc1ncnc2c1ncn2CC(=O)N(CCNC(=O)CNC(=O)[C@H](Cc1ccc(C(=O)c2ccccc2)cc1)NC(=O)CCCNC(=O)CCCC[C@@H]1SC[C@@H]2NC(=O)N[C@@H]21)CC(=O)NCC(=O)O [Compound 1]
photolabeling of Lck in the presence of an ATP-competitive inhibitor of Lck [1]: completely blocked

Nc1ncnc2c1ncn2CC(=O)N(CCNC(=O)[C@@H](CO)NC(=O)[C@H](Cc1ccc(C(=O)c2ccccc2)cc1)NC(=O)CCCNC(=O)CCCC[C@@H]1SC[C@@H]2NC(=O)N[C@@H]21)CC(=O)NCC(=O)O [Compound 2]
photolabeling of Lck in the presence of an ATP-competitive inhibitor of Lck [1]: completely blocked | photolabeling efficiency of Lck (in words) [1]: comparable to that of 1

Nc1ncnc2c1ncn2CC(=O)N(CCNC(=O)[C@@H](CCC(=O)O)NC(=O)[C@H](Cc1ccc(C(=O)c2ccccc2)cc1)NC(=O)CCCNC(=O)CCCC[C@@H]1SC[C@@H]2NC(=O)N[C@@H]21)CC(=O)NCC(=O)O [Compound 3]
photolabeling of Lck in the presence of an ATP-competitive inhibitor of Lck [1]: completely blocked | photolabeling efficiency of Lck (in words) [1]: comparable to that of 1

Nc1ncnc2c1ncn2CC(=O)N(CCNC(=O)[C@H]1CCCN1C(=O)[C@H](Cc1ccc(C(=O)c2ccccc2)cc1)NC(=O)CCCNC(=O)CCCC[C@@H]1SC[C@@H]2NC(=O)N[C@@H]21)CC(=O)NCC(=O)O [Compound 4]
decomposition of free ligand under UV (in words) [2]: almost identical to that of 1

Nc1ncnc2c1ncn2CC(=O)N(CCNC(=O)CCCNC(=O)[C@H](Cc1ccc(C(=O)c2ccccc2)cc1)NC(=O)CCCNC(=O)CCCC[C@@H]1SC[C@@H]2NC(=O)N[C@@H]21)CC(=O)NCC(=O)O [Compound 6]
photolabeling of Lck in the presence of an ATP-competitive inhibitor of Lck [1]: completely blocked
